Km and Ki data for two molecules are collected here from ChEMBL document CHEMBL1143844, “Biochemical studies on the mechanism of human immunodeficiency virus type 1 reverse transcriptase resistance to 1-(beta-D-dioxolane)thymine triphosphate” (Antimicrob Agents Chemother, 2007).

The subject of assay [1] is Human immunodeficiency virus 1. The assay is described as follows: Activity of HIV1 reverse transcriptase 41L/69S-SG/210W/215Y mutant in presence of 3.2 mM ATP by prA/odT assay.
In assay [2] the test system is Human immunodeficiency virus 1. Briefly: (§1) Activity of HIV1 reverse transcriptase wild type HXB2(b) in presence of 3.2 mM ATP by prA/odT assay. Put shortly:
(§2)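 Buffer is HEPES 50 mM pH 7.3 with MgCl2 10 mM, Triton X-100 0.5% and BSA 0.1 mg/ml. RT 4–12 pM/well, 33°C for 180 min, no NaOH step. Km obtained as the mean of at least two runs done in duplicate.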

The nature of assay [3]: Inhibition of HIV1 reverse transcriptase 41L/67N/70R/215Y/219Q mutant in presence of 3.2 mM ATP by prA/odT assay. More on the design: species or system Human immunodeficiency virus 1. The method, boiled down: (§3)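 Buffer: 50 mM HEPES pH 7.3, 10 mM MgCl2, 0.5% Triton X-100, 0.1 mg/ml BSA. Incubation 180 min at 33°C. Product detected with AP-conjugated anti-BrdU at 405 nm. […] Ki from four inhibitor levels. At least two experiments in duplicate.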

Assay [4] relates to Human immunodeficiency virus 1. Briefly: (§4) Activity of HIV1 reverse transcriptase 41L/67N/70R/215Y/219Q mutant in presence of 3.2 mM ATP by prA/odT assay. Put shortly: as §3
For assay [5], the target named is HIV1 RT 41L/69S-SG/210W/215Y mutant (HIV-1). Briefly: Inhibition of HIV1 reverse transcriptase 41L/69S-SG/210W/215Y mutant in presence of 3.2 mM ATP by prA/odT assay.
Assay [6] concerns Human immunodeficiency virus 1. Briefly: (§5) Activity of HIV1 reverse transcriptase 41L/67N/70R/210W/215Y mutant in presence of 3.2 mM ATP by prA/odT assay. The method, boiled down:
as §3

In assay [7] the test system is Human immunodeficiency virus 1. The assay is described as follows: Activity of HIV1 reverse transcriptase wild type HXB2(a) in presence of 3.2 mM ATP by prA/odT assay. The method, boiled down: as §2
Assay [8] can be described thus: Activity of HIV1 reverse transcriptase 41L/69S-SG/210W/215Y mutant in presence of 3.2 mM ATP by prA/odT assay.
Assay [9] in a line: as §1. More on the design: species or system Human immunodeficiency virus 1. Put shortly:
as §2

A short description of assay [10]: as §4. More on the design: species or system Human immunodeficiency virus 1. Put shortly:
as §3

Assay [11] in a line: as §5. Also noted: species or system Human immunodeficiency virus 1. The method, boiled down:
as §3

On to `Cc1cn([C@H]2CO[C@@H](COP(=O)(O)OP(=O)(O)OP(=O)(O)O)O2)c(=O)[nH]c1=O`, for which the Km came out at 0.5 µM in assay [1]; 0.24 µM in [2]; 0.42 µM in assay [4]; 0.51 µM in [6]; 0.32 µM in assay [7]. For the same molecule, the Ki came out at 0.011 µM in [3] and 0.059 µM in assay [5].
`Cc1cn([C@H]2C[C@H](N=[N+]=[N-])[C@@H](COP(=O)(O)OP(=O)(O)OP(=O)(O)O)O2)c(=O)[nH]c1=O` [ZIDOVUDINE TRIPHOSPHATE]: the Km in assay [8] was 0.53 µM; in assay [9] it was 0.29 µM; in [10] it was 0.49 µM; in assay [11], 0.43 µM. In assay [3], the Ki is 0.095 µM.
